The source made the active and inactive calls.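 How the source made its calls, unless noted: active means viability at or below 10% of carrier control in both of two separate runs; inconclusive means viability at or below 10% in only one of the two runs; inactive means the rest.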
Legend:
[1] = Her2 expression decrease, cell viability multiplex – SKBR3 breast tumor cells, AlphaScreen, ATP viability, primary screen (AID 461;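 active means Her2 level under about 52% in both replicate screens, with viability over 70% of control, limit read from the data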;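 on Her2 level: lower value means less Her2 protein in the cells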;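 on viability: percent of carrier control wells set as 100% viability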); conditions: SKBR3 Her2 protein level, 18-24 h, measured here: SKBR3 viability, ATP luminescence, at 10 µM
[2] = target: Receptor tyrosine-protein kinase erbB-2 (Homo sapiens) (UniProt P04626); assay: as above; conditions: 18-24 h, at 10 µM, stronger effect = lower value
Receptor tyrosine-protein kinase erbB-2 (Homo sapiens), sequence (P04626 whole entry, looked up): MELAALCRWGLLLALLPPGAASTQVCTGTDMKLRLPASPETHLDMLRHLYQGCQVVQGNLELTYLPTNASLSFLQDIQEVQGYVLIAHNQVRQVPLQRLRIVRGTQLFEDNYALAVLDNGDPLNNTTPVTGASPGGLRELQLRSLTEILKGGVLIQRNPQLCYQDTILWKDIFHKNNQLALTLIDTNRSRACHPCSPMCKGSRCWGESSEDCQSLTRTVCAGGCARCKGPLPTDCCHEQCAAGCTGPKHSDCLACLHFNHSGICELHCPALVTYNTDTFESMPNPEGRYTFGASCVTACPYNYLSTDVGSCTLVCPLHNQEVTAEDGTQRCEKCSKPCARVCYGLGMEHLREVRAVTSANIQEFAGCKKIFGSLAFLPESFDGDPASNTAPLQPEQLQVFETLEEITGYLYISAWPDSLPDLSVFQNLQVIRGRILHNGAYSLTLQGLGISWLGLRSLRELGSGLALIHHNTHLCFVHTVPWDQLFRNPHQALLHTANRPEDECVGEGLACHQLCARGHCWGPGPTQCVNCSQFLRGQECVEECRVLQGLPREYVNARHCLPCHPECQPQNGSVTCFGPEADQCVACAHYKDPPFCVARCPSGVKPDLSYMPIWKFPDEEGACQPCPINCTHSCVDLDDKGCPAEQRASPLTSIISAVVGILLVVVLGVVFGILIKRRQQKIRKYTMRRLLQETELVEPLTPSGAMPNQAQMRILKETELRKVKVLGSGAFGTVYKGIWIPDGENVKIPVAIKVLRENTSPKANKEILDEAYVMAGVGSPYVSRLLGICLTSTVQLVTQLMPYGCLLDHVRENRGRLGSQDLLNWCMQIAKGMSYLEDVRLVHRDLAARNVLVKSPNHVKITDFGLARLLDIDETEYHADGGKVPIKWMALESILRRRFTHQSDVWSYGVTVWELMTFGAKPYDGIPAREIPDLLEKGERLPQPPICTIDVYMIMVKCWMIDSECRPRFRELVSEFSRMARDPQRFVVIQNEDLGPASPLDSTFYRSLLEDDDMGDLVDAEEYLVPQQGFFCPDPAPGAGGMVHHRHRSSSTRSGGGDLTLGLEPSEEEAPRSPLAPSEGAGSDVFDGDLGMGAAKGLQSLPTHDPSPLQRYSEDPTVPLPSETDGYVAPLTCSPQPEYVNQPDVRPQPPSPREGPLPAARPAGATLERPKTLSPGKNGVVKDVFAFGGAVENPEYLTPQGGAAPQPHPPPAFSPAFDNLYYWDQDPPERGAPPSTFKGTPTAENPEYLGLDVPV

[3] = reduced viability of SK-BR-3 breast cancer cells – cell-based, 24 h, human, pilot screen (AID 572); conditions: SK-BR-3 viability, CellTiter-Glo luminescence, at 10 µM, stronger effect = lower value;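 further: compound exposure lasted between 18 and 24 h rather than exactly 24 h; 100% = carrier-treated control wells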
[4] = HUVEC growth inhibition – cell-based, human, primary screen (AID 575;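 active means viability at or below 30% in both replicate assays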;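 further: 100% = median of untreated cell wells with 0.1% DMSO on each plate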); conditions: HUVEC proliferation, CellTiter-Glo luminescence, 72 h; at 10 µM; stronger effect = lower value
Procedure, shortened: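 Test system – primary HUVEC, no more than 12 passages · Dosing – one dose, 10 µM final, 0.1% DMSO · Times – 72 h treatment at 37 °C · Measured by – ATP-based CellTiter-Glo luminescent read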

[5] = H69AR cell proliferation blockers – human, duplicate replicates, primary screen (AID 580;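 active means viability at or under a set limit in both replicates, limit being median viability minus 3 SD, cut at about 48% in these data, passing the limit was not always enough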;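 further: 100% = mean luminescence of untreated wells and 0% = no signal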); conditions: H69AR lung tumor cells viability, ATP luminescence, 72 h; at 10 µM; stronger effect = lower value
[6] = MRP1 drug-resistance reversers in H69AR cells – cell-based, doxorubicin co-treatment, pilot screen (AID 601;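 active means viability loss from added drug above about 55%, and viability with drug at most 40%, in both replicates, limit read from the data, passing the limit was not always enough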); conditions: CellTiter-Glo, 72 h, at 10 µM; for differential viability (reversal): stronger effect = higher value
[7] = yeast transport mutant growth inhibition pilot in 384-well plates, post-Golgi transport modulator project (AID 636; in the data active means inhibition above about 31%); conditions: absorbance 615 nm, about 18 h, stronger effect = higher value
[8] = growth suppression of yeast trafficking mutant, preliminary HTS, modulators of trafficking downstream of Golgi apparatus project, 1536-format plate, OD 615 nm (AID 637; in the data active means inhibition above about 30%); conditions: yeast transport mutant growth, absorbance 615 nm, 18 h; stronger effect = higher value
[9] = H69AR cells + 2 uM doxorubicin, measured here: viability with 2 uM doxorubicin, stronger effect = lower value
[10] = H69AR cells, compound alone cytotoxicity

Structure (SMILES)	viability [1] [%]	Her2 level [2]	viability [3]	viability [4]	viability [5]	differential viability (reversal) ([6]; H69AR cells + 2 uM doxorubicin)	viability [6, 9] [%]	viability [6, 10] [%]	inhibition [7]	inhibition [8]
O=C1CC(N2CCOCC2)C(=O)N1c1ccc2c(c1)OCO2 (stereo not given)	102	92.5% (inactive)	102% (inactive)	92% (inactive)	104% (inactive)	-4.17% (inactive)	108	104	-2.11% (inactive)	0.32% (inactive)
CCOC(=O)c1ccc(NC(=O)CCc2nc(-c3cccc(C)c3)no2)cc1	114	97.5% (inactive)	114% (inactive)	40.8% (inactive)	86.2% (inactive)	-12.8% (inactive)	99.1	86.2	0.41% (inactive)	13% (inactive)
COc1ccc2c(c1)[nH]c1c(=O)n(CCN(C)C)cnc12	105	85.5% (inactive)	105% (inactive)	104% (inactive)	91.8% (inactive)	-8.28% (inactive)	100	91.8	-3.16% (inactive)	1.48% (inactive)
CCCOC(=O)CSc1nc(N)c(C#N)c(CC)c1C#N	99.5	116% (inactive)	99.5% (inactive)	105% (inactive)	94.6% (inactive)	0.73% (inactive)	93.9	94.6	2% (inactive)	0.16% (inactive)
CCC(C)(C)NC(=O)C(OC(=O)c1ccco1)c1ccccc1OC (stereo not given)	99	93% (inactive)	99% (inactive)	91.4% (inactive)	106% (inactive)	18.8% (inactive)	87.2	106	-3.65% (inactive)	-5% (inactive)
CCn1cc(C(C)NC(=O)COc2ccc(Cl)cc2C)c(C)n1 (stereo not given)	97	101% (inactive)	97% (inactive)	93.9% (inactive)	105% (inactive)	13.9% (inactive)	91.3	105	-2.89% (inactive)	-4% (inactive)
COCCCn1c2nc3ccccc3nc2c2c(=O)n(-c3ccccc3OC)cnc21	97.5	100% (inactive)	97.5% (inactive)	97.8% (inactive)	73.7% (inactive)	6.27% (inactive)	67.5	73.7	-0.8% (inactive)	4.75% (inactive)
C=CCOC(=O)C1=C(C)OC(N)=C(C#N)C1c1ccc2c(c1)OCO2 (stereo not given)	107	90.5% (inactive)	107% (inactive)	98.2% (inactive)	94.5% (inactive)	7.53% (inactive)	86.9	94.5	-4.32% (inactive)	-4.44% (inactive)
CCc1nc(NCCCN2CCOCC2)c2oc3ccccc3c2n1	88	95% (inactive)	88% (inactive)	80.3% (inactive)	89.1% (inactive)	0.87% (inactive)	88.2	89.1	-0.13% (inactive)	0.81% (inactive)
O=C(NCc1ccco1)C(c1ccco1)N(C(=O)Cn1nnc2ccccc21)c1ccc2c(c1)CCC2 (stereo not given)	95.5	92.5% (inactive)	95.5% (inactive)	89.7% (inactive)	99.8% (inactive)	8.6% (inactive)	91.2	99.8	-2.8% (inactive)	-5.97% (inactive)
O=C(C1CC1(c1ccccc1)c1ccccc1)N1CCOCC1 (stereo not given)	112	106% (inactive)	112% (inactive)	99.3% (inactive)	98.8% (inactive)	11.4% (inactive)	87.3	98.8	-5.6% (inactive)	1.45% (inactive)
CCOc1ccc(C(=O)N2CCN(C(=O)c3ccco3)CC2)cc1OCC	110	85% (inactive)	110% (inactive)	85.8% (inactive)	94.3% (inactive)	0.255% (inactive)	94	94.3	-3.47% (inactive)	-0.79% (inactive)
COc1ccc(-n2c(=O)[nH]cc(C(=O)Nc3ccc(NC(C)=O)cc3)c2=O)cc1	100	106% (inactive)	100% (inactive)	98.8% (inactive)	96.1% (inactive)	0.385% (inactive)	95.7	96.1	-3.78% (inactive)	0% (inactive)
CCOC(=O)c1ccc(N2C(=O)CC(N(C)CCc3ccc(OC)c(OC)c3)C2=O)cc1 (stereo not given)	102	123% (inactive)	102% (inactive)	101% (inactive)	96.8% (inactive)	12.1% (inactive)	84.7	96.8	-2.73% (inactive)	-8.83% (inactive)
O=[n+]1c2c(n([O-])c3cc(F)c(N4CCCC4)cc31)CCC2	101	86.5% (inactive)	101% (inactive)	90.6% (inactive)	74% (inactive)	5.59% (inactive)	68.4	74	-2.57% (inactive)	1.9% (inactive)
Cc1ccc(-c2nnn(CC(=O)N(CC(=O)NC3CCCCC3)c3cnc4ccccc4c3)n2)o1	98	92% (inactive)	98% (inactive)	93.3% (inactive)	96.5% (inactive)	15.9% (inactive)	80.6	96.5	-7.6% (inactive)	-1.61% (inactive)

— PubChem BioAssay
